These results are taken from ChEMBL document CHEMBL4680100, “Revisiting the SAR of the Antischistosomal Aryl Hydantoin (Ro 13-3978)” (J Med Chem, 2016).

A short description of data set [1]: AUC (0 to last) in male Swiss mouse at 100 mg/kg, po administered via gavage measured upto 48 hrs postdose by LC-MS analysis. In kind it is ADME, organism-based. Also on record: route oral, dose 100 mg/kg, time <=48. The note with it: in vivo.
Data set [2] can be described thus: Cmax in male Swiss mouse at 100 mg/kg, po administered via gavage measured upto 48 hrs postdose by LC-MS analysis. In kind it is ADME, organism-based. Also on record: route oral, dose 100 mg/kg, time <=48. The note with it: in vivo. The essentials:
(§1)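 Nonfasted male Swiss outbred mice (25–33 g, 7 per compound, fed ad libitum) were gavaged once at 10 mL/kg. Vehicle was 7% v/v Tween 80, 3% v/v ethanol in water, dosed within 1 h of preparation. Blood was drawn 0.25–48 h postdose (n = 2 per time point) into heparin with stabilizer, and plasma was quantified by LCMS. Noncompartmental analysis.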

A short description of data set [3]: Kinetic solubility of compound at pH 6.5 phosphate buffer by nephelometry. The note with it: read-out: Kinetic_solubility. The format is physicochemical.
The subject of data set [4] is Schistosoma mansoni. Kind of data set: Antischistosomal activity against adult Schistosoma mansoni cercariae infected in mouse assessed as effective dose causing reduction in worm burden. The format is functional.
A further data set deals with Albumin (Homo sapiens, UniProt P02768). Nature of the data set: Protein binding in immobilized human serum albumin by HPLC analysis. In kind it is ADME. The note with it: isolated protein. The essentials:
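Binding estimated from gradient HPLC retention on a human albumin column, correlated against standard compounds of known protein binding.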

Data set [5] can be described thus: Octanol/water partition coefficient, logD of the compound at pH 7.4 by HPLC analysis.
A short description of data set [6]: Intrinsic clearance in human liver microsome in presence of NADPH-regenerating system incubated over 60 mins by LC-MS analysis. The note with it: microsomes, 1 h. A general note: Liver microsomes are vesicles of endoplasmic reticulum, rich in cytochrome P450 enzymes.
Data set [7] is described as follows: Intrinsic clearance in mouse liver microsome in presence of NADPH-regenerating system incubated over 60 mins by LC-MS analysis. The note with it: microsomes, 1 h.
Data set [8] is described as follows: Kinetic solubility of the compound in 0.01 M HCl at pH 2 by nephelometry. In kind it is physicochemical. The note with it: read-out: Kinetic_solubility.
The subject of a further data set is L6. Kind of data set: Cytotoxicity against rat L6 cells assessed as reduction in cell viability at up to 30 uM. The format is cell-based.
The target of data set [9] is T1, Androgen receptor (Homo sapiens, UniProt P10275).
T1 sequence (P10275 whole entry): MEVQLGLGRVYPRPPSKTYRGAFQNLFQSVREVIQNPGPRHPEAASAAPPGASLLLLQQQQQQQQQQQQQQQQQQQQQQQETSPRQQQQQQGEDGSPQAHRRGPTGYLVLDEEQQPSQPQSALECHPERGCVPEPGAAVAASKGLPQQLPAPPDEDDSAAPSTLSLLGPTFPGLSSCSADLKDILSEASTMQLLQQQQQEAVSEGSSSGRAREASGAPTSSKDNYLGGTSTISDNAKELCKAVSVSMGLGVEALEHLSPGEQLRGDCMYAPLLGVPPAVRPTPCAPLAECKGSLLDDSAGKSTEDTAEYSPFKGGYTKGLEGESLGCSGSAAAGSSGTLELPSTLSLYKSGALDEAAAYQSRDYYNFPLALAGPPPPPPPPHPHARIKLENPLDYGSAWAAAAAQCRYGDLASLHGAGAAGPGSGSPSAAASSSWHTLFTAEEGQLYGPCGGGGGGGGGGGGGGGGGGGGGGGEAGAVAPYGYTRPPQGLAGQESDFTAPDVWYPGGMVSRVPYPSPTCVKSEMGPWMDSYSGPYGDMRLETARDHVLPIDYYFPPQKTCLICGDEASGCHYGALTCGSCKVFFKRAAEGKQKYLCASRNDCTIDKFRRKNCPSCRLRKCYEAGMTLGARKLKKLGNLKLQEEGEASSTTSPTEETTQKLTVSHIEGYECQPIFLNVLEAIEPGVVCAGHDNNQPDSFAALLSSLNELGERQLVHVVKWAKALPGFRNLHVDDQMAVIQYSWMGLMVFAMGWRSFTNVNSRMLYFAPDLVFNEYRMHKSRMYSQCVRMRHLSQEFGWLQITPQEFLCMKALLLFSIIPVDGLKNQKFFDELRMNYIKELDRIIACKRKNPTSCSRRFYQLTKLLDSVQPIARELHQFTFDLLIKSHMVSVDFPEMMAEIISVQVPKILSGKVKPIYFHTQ

In data set [10] the test system is Schistosoma mansoni. Kind of data set: Antischistosomal activity against juvenile Schistosoma mansoni cercariae infected in mouse assessed as effective dose causing reduction in worm burden. In kind it is functional.
Data set [11] deals with Schistosoma mansoni. Kind of data set: Antischistosomal activity against Schistosoma mansoni infected in NMRI mouse assessed as reduction in total worm burden at 100 mg/kg, po administered as single dose starting on day 49 post-infection and measured at 28 days post treatment relative to control. In kind it is functional. Also on record: scale not given: the % may be the effect or the level left. The note with it: time 28 day. The gist of the method: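 S. mansoni-infected NMRI mice treated on day 49 post-infection with a single oral dose, dissolved or suspended in 7% v/v Tween 80, 3% v/v ethanol (10 mL/kg), five mice per group. Sacrificed and dissected 28 d post-treatment; worms counted to give total worm burden reduction versus untreated controls. Kruskal–Wallis test on medians, treatment versus control.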

Data set [12] is described as follows: Tmax in male Swiss mouse at 100 mg/kg, po administered via gavage measured upto 48 hrs postdose by LC-MS analysis. The note with it: in vivo. The format is ADME, organism-based. The gist of the method:
as §1

Data set [13] concerns the target T1, Androgen receptor. The note with it: lapc4.
The subject of data set [14] is Schistosoma mansoni. Kind of data set: Antischistosomal activity against Schistosoma mansoni infected in mouse assessed as effective dose causing reduction in worm burden. In kind it is functional.

pIC50: −log10 of the molar value. In brackets after ≈: the same amount, converted by molar mass.

Albumin, sequence (P02768 whole entry): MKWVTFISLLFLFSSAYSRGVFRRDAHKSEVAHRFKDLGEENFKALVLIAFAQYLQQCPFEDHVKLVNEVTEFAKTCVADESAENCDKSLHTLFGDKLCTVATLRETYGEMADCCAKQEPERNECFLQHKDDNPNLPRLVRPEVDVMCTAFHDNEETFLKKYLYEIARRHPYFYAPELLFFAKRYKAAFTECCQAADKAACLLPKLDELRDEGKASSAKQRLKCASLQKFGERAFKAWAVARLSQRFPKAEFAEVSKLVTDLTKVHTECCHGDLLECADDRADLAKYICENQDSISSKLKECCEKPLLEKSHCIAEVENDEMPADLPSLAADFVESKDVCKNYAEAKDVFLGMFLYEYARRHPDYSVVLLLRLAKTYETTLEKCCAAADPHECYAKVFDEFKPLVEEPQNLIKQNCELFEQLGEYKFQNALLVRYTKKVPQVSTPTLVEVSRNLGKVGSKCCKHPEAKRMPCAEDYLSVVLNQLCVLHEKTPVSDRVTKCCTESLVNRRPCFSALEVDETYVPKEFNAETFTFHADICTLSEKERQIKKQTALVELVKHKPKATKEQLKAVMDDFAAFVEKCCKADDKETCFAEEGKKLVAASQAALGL

In the case of `CC1(C)NC(=O)N(c2ccc(F)c(C(F)(F)F)c2)C1=O`, the AUClast in data set [1] worked out at 2740 µM·h. The concentration in [2] peaked (Cmax) at 124 µM. For the same compound, the solubility kinetic in data set [3] and in [8] was over 100 µg/mL in each case. The figures for the ED50 in the data set on Schistosoma mansoni [4] and in the data set with Schistosoma mansoni [10] were 15 mg/kg and 140 mg/kg, respectively. The compound also returned a PPB at Albumin of 52.1%. Moreover, in data set [5], the log distribution coefficient (logD) – broadly, the decadic logarithm of the distribution of all forms, ionised or not, between an organic phase and buffer at a given pH – amounted to 2.7. For the same compound, the CLH was 8 µL/min/mg in data set [6] and under 7 µL/min/mg in data set [7]. Also, the Activity entry was “Non-Toxic” with L6 and 95% in the data set on Schistosoma mansoni [11]. Moreover, the negative logarithm of the IC50 (pIC50) (commonly the negative decadic logarithm of the IC50, by convention in mol/L) on Androgen receptor [9] was 5.36.
`CN(C)C(=O)c1cc(N2C(=O)NC(C)(C)C2=O)ccc1F` returned an AUClast in [1] of 1360 µM·h. Also, the highest level in data set [2] (Cmax) was 488 µM. In addition, the solubility kinetic in data set [3] and in data set [8] was over 100 µg/mL throughout. This compound also yielded a PPB on Albumin of 5.9%. The compound further had a logD in [5] of 0.9. Moreover, the CLH in [6] and in [7] was under 7 µL/min/mg throughout. The Activity result is “Non-Toxic” in the data set on L6 and 30% in the data set with Schistosoma mansoni [11]. Also, the pIC50 against Androgen receptor [9] was 5.04. Further, the Tmax (in general, the time from dosing to the highest level) in [12] is 1 h.
For `CC1(C)C(=O)N(c2ccc(F)c(C(F)(F)F)c2)C(=O)N1CC(N)=O`, the IC50 entry on Androgen receptor [13] is listed as “Not Active”. For the same compound, the solubility kinetic in [3] and in [8] was 50 µg/mL (≈ 144 µM) each time. Besides, the PPB on Albumin is given as 20.3%. Moreover, the logD in data set [5] was 2.2. Besides, the CLH in data set [6] and in data set [7] was under 7 µL/min/mg throughout. In addition, the Activity entry in the data set with L6 is on record as “Non-Toxic”; in the data set with Schistosoma mansoni [11] it was 25%.
`CCN1C(=O)N(c2ccc(F)c(C(F)(F)F)c2)C(=O)C1(C)C` displayed an AUClast in data set [1] of 103 µM·h. In addition, the Cmax – broadly, the peak of the concentration-time curve – in [2] was 11.1 µM. Further, the solubility kinetic in [3] is 25 µg/mL (≈ 78.5 µM); in data set [8], 50 µg/mL (≈ 157 µM). On Albumin, this compound yielded a PPB of 49.3%. Also, the logD in [5] turned out to be 3.5. The results for the CLH in data set [6] and in data set [7] were 30 µL/min/mg and 32 µL/min/mg, respectively. The Activity entry is on record as “Non-Toxic” in the data set with L6 and 98% in the data set on Schistosoma mansoni [11]. This compound gave a pIC50 against Androgen receptor [9] of 6.85. In data set [12], the Tmax worked out at 1 h.
On to `COC(=O)C(C)(C)NC(=O)Nc1ccc(F)c(C(F)(F)F)c1`, for which, in the data set on Schistosoma mansoni [14], the ED50 – broadly, the dose at which the effect has come halfway, by size or by number of responders – amounted to 62 mg/kg.
